Measured values from ChEMBL document CHEMBL3774321, “Systematic diversification of benzylidene heterocycles yields novel inhibitor scaffolds selective for Dyrk1A, Clk1 and CK2” (Eur J Med Chem, 2016).

Key:
[1] = molecular target: Casein kinase II (Homo sapiens, UniProt P19784+P67870+P68400); test: (§1) Inhibition of CK2 (unknown origin) using RRRDDDSDDD-NH2 as susbtrate incubated for 15 mins in presence of [gamma-32P]ATP; assay type: protein-complex assay
[2] = molecular target: Epidermal growth factor receptor (Homo sapiens, UniProt P00533); test: Inhibition of EGFR (unknown origin) incubated for 15 mins in presence of [gamma-32P]ATP
How it was run: (§2)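 Purified recombinant kinase assayed with 100 μM ATP. Values averaged from at least two independent determinations.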

[3] = molecular target: T1, Dual specificity tyrosine-phosphorylation-regulated kinase 1A (Homo sapiens, UniProt Q13627); test: Inhibition of recombinant human N-terminal His6-tagged DYRK1A catalytic domain expressed in Escherichia coli BL21(DE3) cells using KKISGRLSPIMTEQ-NH2 as substrate incubated for 15 mins in presence of [gamma-32P]ATP
[4] = molecular target: Protein kinase C beta type (Homo sapiens, UniProt P05771); test: Inhibition of PKCbeta (unknown origin) incubated for 15 mins in presence of [gamma-32P]ATP; how it was run: as §2
[5] = molecular target: Dual specificity protein kinase CLK1 (Homo sapiens, UniProt P49759); test: Inhibition of recombinant human GST-tagged CLK1 catalytic domain (129 to 484 residues) expressed in Escherichia coli using GRSRSRSRSRSRSRSR as substrate incubated for 15 mins in presence of [gamma-32P]ATP
How it was run: (§3)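 Purified recombinant kinase with 100 µM ATP. IC50 values are averages of at least two independent determinations.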

[6] = molecular target: T2, Dual specificity tyrosine-phosphorylation-regulated kinase 2 (Homo sapiens, UniProt Q92630); test: Inhibition of recombinant human N-terminal GST-tagged DYRK2 expressed in Escherichia coli BL21(DE3) cells using KKISGRLSPIMTEQ-NH2 as substrate incubated for 15 mins in presence of [gamma-32P]ATP; how it was run: as §3
T2 sequence (Q92630 whole entry): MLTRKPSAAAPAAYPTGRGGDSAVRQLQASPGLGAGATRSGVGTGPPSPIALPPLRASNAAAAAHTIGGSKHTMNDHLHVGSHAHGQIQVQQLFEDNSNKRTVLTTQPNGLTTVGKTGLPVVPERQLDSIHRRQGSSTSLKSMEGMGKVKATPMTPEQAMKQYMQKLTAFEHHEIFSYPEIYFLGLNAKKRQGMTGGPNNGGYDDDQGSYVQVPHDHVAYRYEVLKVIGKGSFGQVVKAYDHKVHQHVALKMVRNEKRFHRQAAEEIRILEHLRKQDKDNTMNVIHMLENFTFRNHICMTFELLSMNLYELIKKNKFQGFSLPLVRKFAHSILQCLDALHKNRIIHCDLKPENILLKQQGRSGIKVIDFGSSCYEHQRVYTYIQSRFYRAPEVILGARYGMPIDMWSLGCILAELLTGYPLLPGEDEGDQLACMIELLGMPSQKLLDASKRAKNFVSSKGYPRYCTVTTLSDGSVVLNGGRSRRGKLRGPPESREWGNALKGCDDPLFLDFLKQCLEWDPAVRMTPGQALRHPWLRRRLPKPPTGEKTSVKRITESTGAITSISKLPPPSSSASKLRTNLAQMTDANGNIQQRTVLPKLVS

[7] = molecular target: Dual specificity tyrosine-phosphorylation-regulated kinase 1B (Homo sapiens, UniProt Q9Y463); test: Inhibition of full length recombinant human GST-tagged DYRK1B expressed in insect cells using KKISGRLSPIMTEQ-NH2 as substrate incubated for 15 mins in presence of [gamma-32P]ATP
[8] = Dissociation constant, pKa of compound; assay type: physicochemical
[9] = molecular target: Casein kinase II (Homo sapiens, UniProt P67870+P68400+P19784); test: as §1; assay type: protein-complex assay
[10] = Growth inhibition of human U87MG cells after 4 days by MTT assay; assay type: functional, cell-based, U-87MG ATCC; settings: U-87 MG, 96 h
[11] = molecular target: T1, Dual specificity tyrosine-phosphorylation-regulated kinase 1A; test: Inhibition of tetracycline-inducible EGFP-DYRK1A (unknown origin) expressed in HEK293 cells coexpressing full length human EGFP-tau protein assessed as reduction in tau-Thr212 phosphorylation incubated overnight by immunoblotting assay
[12] = Half life in rat plasma at 1 uM by LC-MS/MS analysis; assay type: ADME, cell-free
How it was run: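 Pooled heparinized rat plasma incubated with 1 μM compound at 37 °C, sampled at 0, 5, 15, 30, 60 and 120 min. Reaction stopped with 5 volumes cold acetonitrile containing internal standard. Remaining compound quantified by LC-MS/MS. Half-life given as mean of two experiments.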

[13] = system: Plasma; test: Metabolic stability in rat plasma assessed as drug degradation at 1 uM after 120 mins by LC-MS/MS analysis; assay type: ADME, cell-free; settings: 2 h
How it was run: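 Compound (1 µM) in pooled heparinised rat plasma at 37 °C, sampled at 0, 5, 15, 30, 60 and 120 min. Reaction stopped with 5 volumes of cold acetonitrile containing internal standard. Remaining compound was measured by LC-MS/MS; means of two experiments.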

Dual specificity protein kinase CLK1, sequence (P49759 whole entry, the tested form may be a part): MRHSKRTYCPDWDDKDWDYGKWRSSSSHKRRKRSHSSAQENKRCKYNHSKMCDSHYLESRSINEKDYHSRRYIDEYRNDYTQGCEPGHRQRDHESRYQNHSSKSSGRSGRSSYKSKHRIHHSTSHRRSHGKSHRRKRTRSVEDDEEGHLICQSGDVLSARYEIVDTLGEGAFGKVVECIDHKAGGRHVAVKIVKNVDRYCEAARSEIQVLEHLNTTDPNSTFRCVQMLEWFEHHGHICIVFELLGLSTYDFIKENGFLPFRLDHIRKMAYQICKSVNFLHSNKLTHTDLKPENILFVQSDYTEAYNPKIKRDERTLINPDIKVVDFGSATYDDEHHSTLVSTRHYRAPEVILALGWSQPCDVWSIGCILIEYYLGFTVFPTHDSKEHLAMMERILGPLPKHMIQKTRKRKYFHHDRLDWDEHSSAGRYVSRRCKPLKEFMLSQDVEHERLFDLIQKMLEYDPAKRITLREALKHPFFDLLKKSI
Protein kinase C beta type, sequence (P05771 whole entry, the tested form may be a part): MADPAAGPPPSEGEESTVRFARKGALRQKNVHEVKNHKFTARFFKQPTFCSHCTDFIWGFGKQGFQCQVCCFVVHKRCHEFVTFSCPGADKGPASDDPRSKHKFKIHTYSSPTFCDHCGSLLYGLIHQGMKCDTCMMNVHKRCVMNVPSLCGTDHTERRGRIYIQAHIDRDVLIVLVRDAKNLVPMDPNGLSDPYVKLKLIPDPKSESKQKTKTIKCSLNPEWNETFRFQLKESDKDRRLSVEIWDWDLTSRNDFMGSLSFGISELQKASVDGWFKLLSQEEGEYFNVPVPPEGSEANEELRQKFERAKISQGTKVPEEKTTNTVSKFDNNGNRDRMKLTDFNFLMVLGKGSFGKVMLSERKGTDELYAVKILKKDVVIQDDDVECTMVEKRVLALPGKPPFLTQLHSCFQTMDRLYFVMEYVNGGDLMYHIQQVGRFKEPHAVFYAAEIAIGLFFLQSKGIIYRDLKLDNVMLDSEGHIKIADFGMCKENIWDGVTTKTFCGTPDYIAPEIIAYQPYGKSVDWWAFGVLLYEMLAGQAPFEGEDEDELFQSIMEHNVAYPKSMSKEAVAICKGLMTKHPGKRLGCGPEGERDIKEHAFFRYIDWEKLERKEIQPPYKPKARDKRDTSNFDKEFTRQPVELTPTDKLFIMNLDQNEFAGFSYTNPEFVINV
Casein kinase II (Homo sapiens, UniProt P19784+P67870+P68400), sequence (P67870 whole entry): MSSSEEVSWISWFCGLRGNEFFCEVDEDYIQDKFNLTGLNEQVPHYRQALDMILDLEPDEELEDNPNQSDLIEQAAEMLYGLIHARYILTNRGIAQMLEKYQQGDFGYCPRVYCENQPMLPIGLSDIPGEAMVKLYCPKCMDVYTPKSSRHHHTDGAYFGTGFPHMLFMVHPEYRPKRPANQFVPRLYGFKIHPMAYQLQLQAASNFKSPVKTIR
Casein kinase II (Homo sapiens, UniProt P19784+P67870+P68400), sequence (P68400 whole entry): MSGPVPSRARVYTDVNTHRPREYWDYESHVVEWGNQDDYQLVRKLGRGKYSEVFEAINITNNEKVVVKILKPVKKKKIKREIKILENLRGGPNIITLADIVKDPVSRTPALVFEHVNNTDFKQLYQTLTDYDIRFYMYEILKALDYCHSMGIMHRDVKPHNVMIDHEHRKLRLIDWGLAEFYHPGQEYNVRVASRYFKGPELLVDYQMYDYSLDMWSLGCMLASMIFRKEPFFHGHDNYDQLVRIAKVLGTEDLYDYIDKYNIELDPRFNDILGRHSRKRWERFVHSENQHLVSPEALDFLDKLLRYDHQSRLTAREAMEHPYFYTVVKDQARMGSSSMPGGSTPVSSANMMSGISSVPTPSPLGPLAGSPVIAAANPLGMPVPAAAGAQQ
Casein kinase II (Homo sapiens, UniProt P19784+P67870+P68400), sequence (P19784 whole entry): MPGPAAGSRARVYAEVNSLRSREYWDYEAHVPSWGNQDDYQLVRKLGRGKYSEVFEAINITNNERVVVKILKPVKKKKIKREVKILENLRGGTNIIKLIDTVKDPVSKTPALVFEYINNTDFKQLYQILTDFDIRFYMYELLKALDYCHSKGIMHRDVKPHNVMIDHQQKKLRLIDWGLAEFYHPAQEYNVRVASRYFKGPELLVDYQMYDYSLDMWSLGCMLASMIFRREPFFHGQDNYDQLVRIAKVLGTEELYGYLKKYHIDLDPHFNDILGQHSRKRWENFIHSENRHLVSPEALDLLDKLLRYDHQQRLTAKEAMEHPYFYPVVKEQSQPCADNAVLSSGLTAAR
Dual specificity tyrosine-phosphorylation-regulated kinase 1B, sequence (Q9Y463 whole entry): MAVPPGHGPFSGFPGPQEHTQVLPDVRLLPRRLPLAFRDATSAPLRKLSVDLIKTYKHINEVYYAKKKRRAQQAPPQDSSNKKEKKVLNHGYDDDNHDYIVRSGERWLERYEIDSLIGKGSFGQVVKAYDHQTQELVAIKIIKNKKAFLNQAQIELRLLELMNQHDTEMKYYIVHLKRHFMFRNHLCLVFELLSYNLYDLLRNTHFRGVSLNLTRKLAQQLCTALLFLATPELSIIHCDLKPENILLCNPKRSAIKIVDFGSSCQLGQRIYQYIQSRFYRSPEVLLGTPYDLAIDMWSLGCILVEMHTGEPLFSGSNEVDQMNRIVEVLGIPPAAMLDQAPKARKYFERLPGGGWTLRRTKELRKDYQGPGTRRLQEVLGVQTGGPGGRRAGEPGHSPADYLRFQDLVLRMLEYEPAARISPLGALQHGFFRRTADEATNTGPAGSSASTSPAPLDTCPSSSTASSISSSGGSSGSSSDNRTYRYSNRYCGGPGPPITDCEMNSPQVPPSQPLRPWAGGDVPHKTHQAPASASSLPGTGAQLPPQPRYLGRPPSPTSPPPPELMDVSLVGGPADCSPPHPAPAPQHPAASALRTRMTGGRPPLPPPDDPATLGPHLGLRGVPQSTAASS
Epidermal growth factor receptor, sequence (P00533 whole entry): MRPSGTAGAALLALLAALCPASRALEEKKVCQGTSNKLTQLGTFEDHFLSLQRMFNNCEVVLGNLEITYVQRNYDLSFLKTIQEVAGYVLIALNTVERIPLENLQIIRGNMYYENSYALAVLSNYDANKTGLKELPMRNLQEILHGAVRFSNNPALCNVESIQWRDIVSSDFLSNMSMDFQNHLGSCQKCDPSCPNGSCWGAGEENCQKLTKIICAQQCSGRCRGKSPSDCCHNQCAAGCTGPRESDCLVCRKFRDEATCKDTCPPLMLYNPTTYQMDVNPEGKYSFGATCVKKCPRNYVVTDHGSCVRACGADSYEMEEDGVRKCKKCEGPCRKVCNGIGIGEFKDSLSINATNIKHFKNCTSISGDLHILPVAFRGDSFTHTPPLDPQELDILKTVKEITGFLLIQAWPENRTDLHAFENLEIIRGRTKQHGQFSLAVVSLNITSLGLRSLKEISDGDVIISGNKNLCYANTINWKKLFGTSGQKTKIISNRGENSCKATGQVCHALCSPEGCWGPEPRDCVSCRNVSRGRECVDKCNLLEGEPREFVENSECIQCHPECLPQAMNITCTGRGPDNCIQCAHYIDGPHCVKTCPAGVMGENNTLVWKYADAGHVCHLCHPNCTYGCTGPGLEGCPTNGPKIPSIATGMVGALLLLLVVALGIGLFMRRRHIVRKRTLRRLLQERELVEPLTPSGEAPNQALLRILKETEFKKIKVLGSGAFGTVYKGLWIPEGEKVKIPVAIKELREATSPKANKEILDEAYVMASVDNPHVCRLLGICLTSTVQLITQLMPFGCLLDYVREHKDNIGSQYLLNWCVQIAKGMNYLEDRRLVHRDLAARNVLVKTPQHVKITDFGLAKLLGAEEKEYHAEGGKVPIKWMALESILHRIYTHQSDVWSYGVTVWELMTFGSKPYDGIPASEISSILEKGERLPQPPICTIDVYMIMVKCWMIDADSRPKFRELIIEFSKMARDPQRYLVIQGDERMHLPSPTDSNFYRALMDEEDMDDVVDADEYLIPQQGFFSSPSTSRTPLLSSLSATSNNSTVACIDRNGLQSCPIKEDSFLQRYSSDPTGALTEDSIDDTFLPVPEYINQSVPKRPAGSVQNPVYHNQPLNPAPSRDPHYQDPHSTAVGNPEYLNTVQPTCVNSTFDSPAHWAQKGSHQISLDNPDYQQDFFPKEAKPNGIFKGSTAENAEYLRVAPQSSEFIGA
Casein kinase II (Homo sapiens, UniProt P67870+P68400+P19784), sequence (P67870 whole entry): as the sequence (P67870 whole entry) above
Casein kinase II (Homo sapiens, UniProt P67870+P68400+P19784), sequence (P68400 whole entry): as the sequence (P68400 whole entry) above
Casein kinase II (Homo sapiens, UniProt P67870+P68400+P19784), sequence (P19784 whole entry): as the sequence (P19784 whole entry) above

Row | Structure (SMILES) | IC50 [1] | IC50 ([2]; read-out: IC50) | IC50 [3] | IC50 [4] | IC50 [5] | IC50 ([6]; read-out: IC50) | IC50 [7] | IC50 [6] | IC50 [2] | pKa [8] | IC50 [9] | IC50 [10] | IC50 ([4]; read-out: IC50) | IC50 [11] | half-life at 1 µM [12] | Stability [13]
1 | O=C1OCC/C1=C\c1ccc2c(c1)OCCO2 | > 10 µM | > 10 µM | 0.88 µM | Not Active | > 10 µM | 2.04 µM | 4.29 µM | – | – | – | – | – | – | – | – | –
2 | COc1ccc(/C=C2\CC(=O)NC2=O)cc1 | – | – | > 10 µM | – | – | – | – | – | – | – | – | – | – | – | – | –
3 | COc1ccc(/C=C2\CC(C)OC2=O)cc1 (stereo not drawn) | > 10 µM | – | 1.2 µM | Not Active | 4.37 µM | – | 10.5 µM | Not Active | – | – | – | – | – | – | – | –
4 | COc1ccc(/C=C2\NC(=O)SC2=O)cc1 | 0.17 µM | – | 1.3 µM | Not Active | 3.6 µM | 9.2 µM | 5.2 µM | – | Not Active | – | – | – | – | – | – | –
5 | COc1ccc(/C=C2\NC(=O)NC2=O)cc1 | – | – | 6.4 µM | Not Active | 10 µM | – | > 10 µM | Not Active | – | 8.9 | Not Active | – | – | – | – | –
6 | O=C1NC(=S)S/C1=C\c1ccc2c(c1)CCO2 | 0.1 µM | > 10 µM | 0.1 µM | – | 0.5 µM | 1 µM | 0.3 µM | – | – | – | – | 5.6 µM | > 10 µM | – | – | –
7 | O=C1OCC/C1=C\c1ccc2c(c1)CCCO2 | > 10 µM | > 10 µM | 0.93 µM | Not Active | 3.9 µM | > 10 µM | 6.7 µM | – | – | – | – | – | – | – | – | –
8 | COc1ccc(/C=C2\CCOC2=O)cc1 | – | – | 1.81 µM | Not Active | > 10 µM | > 10 µM | 3.8 µM | – | Not Active | – | Not Active | – | – | – | – | –
9 | O=C1NC(=O)/C(=C/c2ccc3nccnc3c2)S1 | 0.02 µM | > 10 µM | 0.03 µM | Not Active | 0.07 µM | 0.1 µM | 0.08 µM | – | – | – | – | 0.32 µM | – | 1.6 µM | – | –
10 | COc1ccc([C@@H]2Sc3ccccc3N(CCN(C)C)C(=O)[C@@H]2OC(C)=O)cc1 [DILTIAZEM] | – | – | – | – | – | – | – | – | – | – | – | – | – | – | 2.08 h | –
11 | CC1C/C(=C\c2ccc3ncsc3c2)C(=O)O1 (stereo not drawn) | > 10 µM | > 10 µM | 1.08 µM | Not Active | 0.17 µM | > 10 µM | 1.68 µM | – | – | – | – | – | – | – | – | –
12 | COc1ccc2c(c1)[nH]c1c(C)nccc12 [HARMINE] | – | – | – | – | – | – | – | – | – | – | – | 7.2 µM | – | – | – | –
13 | COc1ccc(/C=C2\CCCOC2=O)cc1 | > 10 µM | – | 1.1 µM | Not Active | 7.52 µM | > 10 µM | 5.8 µM | – | Not Active | – | – | – | – | – | – | –
14 | COc1ccc(/C=C2/SC(=S)NC2=O)cc1 | 0.22 µM | – | 0.25 µM | Not Active | 5.7 µM | > 10 µM | 1.5 µM | – | Not Active | 5.8 | – | 9.5 µM | – | – | – | –
15 | O=C1NC(=S)N/C1=C\c1ccc2ncsc2c1 | 2.4 µM | > 10 µM | 0.7 µM | – | 0.02 µM | 1.5 µM | 0.9 µM | – | – | – | – | – | > 10 µM | – | – | –
16 | O=C1OCC/C1=C\c1ccc2c(c1)OCO2 | > 10 µM | > 10 µM | 0.6 µM | Not Active | > 10 µM | 0.99 µM | 2.63 µM | – | – | – | – | – | – | – | – | –
17 | O=C1OCC/C1=C\c1ccc2c(c1)CCO2 | > 10 µM | > 10 µM | 0.96 µM | Not Active | > 10 µM | 0.82 µM | 2.17 µM | – | – | – | – | – | – | – | > 2 h | Stable
18 | CCOC(=O)[C@H](Cc1ccccc1)NC(C)=O | – | – | – | – | – | – | – | – | – | – | – | – | – | – | < 0.0833 h | –
